Measured values reported in ChEMBL document CHEMBL4376840, “Application of Fluorine- and Nitrogen-Walk Approaches: Defining the Structural and Functional Diversity of 2-Phenylindole Class of Cannabinoid 1 Receptor Positive Allosteric Modulators” (J Med Chem, 2020).

Key:
[1] = target: T1, Cannabinoid receptor 1 (Homo sapiens, UniProt P21554); test: Positive allosteric modulatory activity at human CB1R expressed in CHO-K1 cells assessed as increase in CP55940-induced inhibition of forskolin-stimulated cAMP production after 30 mins in presence of CP55940 at EC20 concentration by hit-hunter cAMP assay; format: functional, cell-based
Outline: (§1)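 Read-out was chemiluminescent cAMP detection, fit with a variable-slope 4-parameter regression. n = 1–3 independent experiments in duplicate.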

[2] = target: T1, Cannabinoid receptor 1; test: Positive allosteric modulatory activity at human CB1R expressed in CHO-K1 cells assessed as increase in CP55940-induced beta-arrestin2 recruitment after 90 mins in presence of CP55940 at EC20 concentration by pathhunter beta-arrestin assay; format: cell-based
Outline: (§2)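 Read-out was chemiluminescent β-arrestin2 recruitment, fit with a 4-parameter regression. n = 1–3 independent experiments in duplicate.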

[3] = target: T1, Cannabinoid receptor 1; test: Positive allosteric modulatory activity at human CB1R expressed in CHO-K1 cells assessed as increase in CP55940-induced inhibition of forskolin-stimulated cAMP production after 30 mins in presence of CP55940 at EC20 concentration by hit-hunter cAMP assay relative to control; format: functional, cell-based; outline: as §1
[4] = target: T1, Cannabinoid receptor 1; test: Positive allosteric modulatory activity at human CB1R expressed in CHO-K1 cells assessed as increase in CP55940-induced beta-arrestin2 recruitment after 90 mins in presence of CP55940 at EC20 concentration by pathhunter beta-arrestin assay relative to control; format: cell-based; outline: as §2
[5] = buffer, pH 7.4, 24 h

T1 sequence (P21554 whole entry): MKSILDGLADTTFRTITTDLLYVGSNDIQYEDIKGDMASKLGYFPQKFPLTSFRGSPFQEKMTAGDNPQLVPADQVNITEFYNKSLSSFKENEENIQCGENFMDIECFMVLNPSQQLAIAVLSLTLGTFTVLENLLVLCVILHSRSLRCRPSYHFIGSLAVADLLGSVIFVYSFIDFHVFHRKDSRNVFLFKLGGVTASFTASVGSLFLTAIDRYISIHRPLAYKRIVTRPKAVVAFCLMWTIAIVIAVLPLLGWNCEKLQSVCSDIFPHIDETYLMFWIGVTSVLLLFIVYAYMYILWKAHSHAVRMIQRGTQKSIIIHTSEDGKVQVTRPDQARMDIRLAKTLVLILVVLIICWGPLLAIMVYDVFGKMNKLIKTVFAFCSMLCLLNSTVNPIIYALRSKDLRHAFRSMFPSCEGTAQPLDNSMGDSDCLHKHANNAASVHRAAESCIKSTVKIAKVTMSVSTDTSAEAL

Work on `O=[N+]([O-])CC(c1ccccc1F)c1c(-c2ccccc2)[nH]c2ccccc12` (stereo not drawn) yielded an EC50 [1] of 0.043 µM, an EC50 [2] of 1.06 µM and an Emax [3] of 110%. For the same molecule, the Emax [4] was 63%.

Work on `O=[N+]([O-])CC(c1ccccc1)c1c(-c2ccccc2)[nH]c2c(F)cccc12` (stereo not drawn) yielded an EC50 [1] of 0.022 µM, an EC50 [2] of 0.75 µM and an Emax [3] of 120%. It also gave an Emax [4] of 45%.

For `O=[N+]([O-])CC(c1ccccc1)c1c(-c2ccccc2)[nH]c2cnccc12` (stereo not drawn), the EC50 [1] was 0.45 µM, the EC50 [2] was over 10 µM and the Emax [3] was 5.2%. It also gave a Therm_solubility [5] of 6.8 µM and an Emax [4] of 5.1%.

In the case of `O=[N+]([O-])CC(c1cccnc1)c1c(-c2ccccc2)[nH]c2ccccc12` (stereo not drawn), the EC50 [1] is reported as 3.1 µM, the EC50 [2] is reported as over 10 µM and the Emax [3] is reported as 170%. The Therm_solubility [5] was 1.1 µM and the Emax [4] was -8.1%.

`O=[N+]([O-])CC(c1ccccc1F)c1c(-c2ccccc2)[nH]c2c(F)cccc12` (stereo not drawn) gave an EC50 [1] of 0.021 µM and an EC50 [2] of 0.68 µM.

In the case of `O=[N+]([O-])CC(c1ccc(F)cc1)c1c(-c2cccc(F)c2)[nH]c2cc(F)ccc12` (stereo not drawn), the EC50 [1] is reported as 1.15 µM, the EC50 [2] is reported as 2.1 µM and the Emax [3] is reported as 91%. It also gave an Emax [4] of 56%.

Work on `O=[N+]([O-])CC(c1ccc(F)cc1)c1c(-c2ccccc2)[nH]c2c(F)cccc12` (stereo not drawn) yielded an EC50 [1] of 0.27 µM, an EC50 [2] of 0.7 µM and an Emax [3] of 121%. The Emax [4] was 27%.

For `O=[N+]([O-])CC(c1ccccc1)c1c(-c2cccc(F)c2)[nH]c2ccccc12` (stereo not drawn), the EC50 [1] was 0.08 µM and the EC50 [2] was 1.3 µM.

`O=[N+]([O-])CC(c1ccncc1)c1c(-c2ccccc2)[nH]c2ccccc12` (stereo not drawn) showed an EC50 [1] of 0.51 µM, an EC50 [2] of 4 µM and an Emax [3] of 110%. It also gave a Therm_solubility [5] of 36.7 µM and an Emax [4] of 25%.

With `O=[N+]([O-])CC(c1ccccc1)c1c(-c2ccncc2)[nH]c2ccccc12` (stereo not drawn) the EC50 [1] was 3.1 µM, the EC50 [2] was 1.6 µM and the Emax [3] was 88%. It also gave a Therm_solubility [5] of 2.1 µM and an Emax [4] of 19%.

With `O=[N+]([O-])CC(c1ccccn1)c1c(-c2ccccc2)[nH]c2ccccc12` (stereo not drawn) the EC50 [1] was 0.26 µM, the EC50 [2] was over 10 µM and the Emax [3] was 130%. The Therm_solubility [5] was 2.8 µM and the Emax [4] was 5.8%.

Work on `O=[N+]([O-])CC(c1ccccc1)c1c(-c2ccccc2)[nH]c2cc(F)ccc12` (stereo not drawn) yielded an EC50 [1] of 0.11 µM, an EC50 [2] of 1.1 µM and an Emax [3] of 120%. It also gave an Emax [4] of 38%.

`O=[N+]([O-])CC(c1ccccc1)c1c(-c2ccccc2)[nH]c2ccc(F)cc12` (stereo not drawn) gave an EC50 [1] of 0.191 µM, an EC50 [2] of 0.74 µM and an Emax [3] of 130%. For the same molecule, the Emax [4] was 23%.

Molecule `O=[N+]([O-])CC(c1ccccc1)c1c(-c2ccc(F)cc2)[nH]c2ccccc12` (stereo not drawn) has an EC50 [1] of 1.6 µM, an EC50 [2] of over 10 µM and an Emax [3] of 120%. It also gave an Emax [4] of -2.2%.

`O=[N+]([O-])CC(c1ccc(F)cc1)c1c(-c2ccccc2)[nH]c2cc(F)ccc12` (stereo not drawn) showed an EC50 [1] of 1.3 µM, an EC50 [2] of 1.1 µM and an Emax [3] of 47%. The Emax [4] was 32%.

With `O=[N+]([O-])CC(c1ccccc1)c1c(-c2ccccc2)[nH]c2cccnc12` (stereo not drawn) the EC50 [1] was over 10 µM, the EC50 [2] was 1.6 µM and the Emax [3] was 81%. For the same molecule, the Therm_solubility [5] was 11.2 µM and the Emax [4] was 30%.

In the case of `O=[N+]([O-])CC(c1cccc(F)c1)c1c(-c2ccccc2)[nH]c2ccccc12` (stereo not drawn), the EC50 [1] is reported as 0.73 µM, the EC50 [2] is reported as 2.5 µM and the Emax [3] is reported as 130%. It also gave an Emax [4] of 19%.

`O=[N+]([O-])CC(c1ccc(F)cc1)c1c(-c2cccc(F)c2)[nH]c2c(F)cccc12` (stereo not drawn) showed an EC50 [1] of 0.23 µM, an EC50 [2] of 1.1 µM and an Emax [3] of 110%. It also gave an Emax [4] of 43%.

`O=[N+]([O-])CC(c1ccc(F)cc1)c1c(-c2ccccc2)[nH]c2ccccc12` (stereo not drawn) showed an EC50 [1] of 0.44 µM, an EC50 [2] of over 10 µM and an Emax [3] of 110%. It also gave an Emax [4] of 8%.

For `O=[N+]([O-])CC(c1ccccc1)c1c(-c2ccccc2F)[nH]c2ccccc12` (stereo not drawn), the EC50 [1] was 1.4 µM, the EC50 [2] was 0.71 µM and the Emax [3] was 140%. For the same molecule, the Emax [4] was 7%.

`O=[N+]([O-])CC(c1ccccc1)c1c(-c2ccccc2)[nH]c2cccc(F)c12` (stereo not drawn) showed an EC50 [1] of 0.13 µM, an EC50 [2] of 0.9 µM and an Emax [3] of 120%. For the same molecule, the Emax [4] was 37%.

With `O=[N+]([O-])CC(c1ccccc1F)c1c(-c2ccccc2)[nH]c2cc(F)ccc12` (stereo not drawn) the EC50 [1] was 0.058 µM and the EC50 [2] was 1.14 µM.
